High-throughput results from PubChem.
DAT uptake mod: human DAT dopamine uptake with cocaine, either direction; LLC-PK1 hDAT cells, [14C]-dopamine uptake with cocaine IC80; actives deviate in either direction; hit rate 1.3% among 110,000; Q01959; B-score at 10 µM; AID 449768;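 active means Z score or B-score, a plate-position-corrected score, falls beyond the plate's 99.7% confidence bounds, in either direction; inactive means both scores lie inside the 99.7% bounds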;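 further: scored against the spread of the other compound wells on the same plate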
Ec RNAP inh: inhibitors of Escherichia coli RNA polymerase | P0A8V2 | E. coli RNA polymerase, fluorescence transcription assay | inhibition, %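 (tested at 10 µM)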 | hit rate 0.2% among 62,000; in the data active means inhibition above about 20%;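 further: 0% = enzyme without compound and 100% = no enzyme blank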
Target sequence (P0A8V2 whole entry, looked up): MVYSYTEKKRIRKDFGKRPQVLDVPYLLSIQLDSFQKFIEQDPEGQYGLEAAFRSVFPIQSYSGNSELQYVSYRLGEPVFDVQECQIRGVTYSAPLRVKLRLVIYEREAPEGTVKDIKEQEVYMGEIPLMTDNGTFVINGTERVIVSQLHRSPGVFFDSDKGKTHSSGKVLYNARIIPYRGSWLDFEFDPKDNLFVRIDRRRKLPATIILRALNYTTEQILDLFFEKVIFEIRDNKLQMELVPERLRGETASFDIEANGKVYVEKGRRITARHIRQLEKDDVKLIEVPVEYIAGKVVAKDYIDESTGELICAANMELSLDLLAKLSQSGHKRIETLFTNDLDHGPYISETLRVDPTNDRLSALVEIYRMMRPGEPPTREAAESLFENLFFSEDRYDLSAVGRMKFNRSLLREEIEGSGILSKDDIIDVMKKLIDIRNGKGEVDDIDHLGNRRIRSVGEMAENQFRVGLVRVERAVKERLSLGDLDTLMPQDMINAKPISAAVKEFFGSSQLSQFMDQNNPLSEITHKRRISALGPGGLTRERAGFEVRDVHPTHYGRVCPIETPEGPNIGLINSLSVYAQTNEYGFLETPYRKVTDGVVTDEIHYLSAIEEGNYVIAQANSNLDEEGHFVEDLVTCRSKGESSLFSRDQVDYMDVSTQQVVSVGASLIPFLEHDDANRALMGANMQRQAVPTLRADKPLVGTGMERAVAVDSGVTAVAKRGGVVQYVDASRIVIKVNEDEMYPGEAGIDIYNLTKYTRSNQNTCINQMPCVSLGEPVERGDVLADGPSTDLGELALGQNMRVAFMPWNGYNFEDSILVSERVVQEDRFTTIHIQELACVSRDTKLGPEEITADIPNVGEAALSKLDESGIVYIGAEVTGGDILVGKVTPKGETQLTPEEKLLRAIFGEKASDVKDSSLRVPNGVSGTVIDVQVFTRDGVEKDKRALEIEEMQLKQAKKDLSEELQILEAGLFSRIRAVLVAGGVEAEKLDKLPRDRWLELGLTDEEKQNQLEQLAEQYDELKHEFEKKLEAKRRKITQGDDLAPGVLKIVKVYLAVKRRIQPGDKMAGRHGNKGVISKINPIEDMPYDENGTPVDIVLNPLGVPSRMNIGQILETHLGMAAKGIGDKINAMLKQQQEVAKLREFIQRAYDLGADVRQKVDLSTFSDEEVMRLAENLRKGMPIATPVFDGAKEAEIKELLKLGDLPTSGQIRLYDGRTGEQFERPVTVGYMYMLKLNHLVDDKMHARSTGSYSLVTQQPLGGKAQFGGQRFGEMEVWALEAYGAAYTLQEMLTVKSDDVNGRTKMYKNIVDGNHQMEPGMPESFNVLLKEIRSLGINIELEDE
HEK293 NFkB inh: inhibitors of the PMA/ionomycin-induced NF-kB reporter in HEK293 cells | inhibition, % at 3 µM | hit rate 0.21% among 62,000 | HEK-293 NF-kB luciferase reporter, luminescence;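 active means inhibition above the mean of all tested compounds plus 3 SD, cut at about 40% in these data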;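 further: 0% = stimulated DMSO wells and 100% = 10 µM reference inhibitor 5653914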
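System: NF-kB luciferase reporter HEK-293 cells | Replication: Single test | Control set: DMSO vs reference inhibitor | Evaluation: % inhibition | Schedule: 1 h pretreatment, 16 h stimulation, 37 °C | Probe or stimulus: PMA with ionomycin | Compound dosing: One dose, 3 µM | Detection: Luciferase luminescence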
D1 allo mod: allosteric modulators of human D1 dopamine receptor | P21728 | HEK293 D1, CRE-luciferase, dopamine EC30 potentiation; actives deviate in either direction | B-score at 10 µM | hit rate 5.9% among 58,000 | AID 641;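 active means luminescence count or its row- and column-corrected plate score outside the 99.7% band of the plate's sample wells, on either side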
AP ELISA ortho: orthogonal test for alternative complement pathway inhibitors. Human serum alternative complement pathway, LPS-coated ELISA, C3 deposition; tested in compound mixtures. inhibition, % at 5 µM. hit rate 0.08% among 62,000. AID 1235;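 active means inhibition above 30% in each of the two pooled mixtures holding the compound, so the lower value exceeds 30%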;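 further: 0% = serum in Mg-EGTA without compound and 100% = EDTA serum blank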
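Test system: human serum alternative complement pathway, C3 deposition on LPS-coated wells; also added: Plate-bound LPS; doses: 5 µM per compound in ten-compound mixtures; schedule: 1 h at 37 °C; detection: Anti-C3 ELISA, OD 450 nm; evaluation: percent inhibition of C3 deposition onto LPS; repeats: two pool placements per compound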
An asterisk follows results filed as active; . = not tested or not shown. Shown is part of a subset that was picked to be rich in hits.

SMILES	DAT uptake mod	Ec RNAP inh	HEK293 NFkB inh	D1 allo mod	AP ELISA ortho
c1ccc(-c2noc(-c3ccc4c(c3)OCO4)n2)nc1	0.32	2	41*	-8.3*	8
CCCCn1c(SCC(=O)N2CCOCC2)nnc1-c1ccoc1C	-0.65	.	.	.	.
CCOC(=O)CNC(=O)CSc1nc2cccnc2n1Cc1ccccc1	0.25	9	20	1.1	4
COc1ccc(OC)c(S(=O)(=O)N2CCCCCC2)c1	-2.4*	5	8	0.44	7
CN1C(=O)Cc2cc(S(=O)(=O)N3CCOCC3)ccc21	-8.7*	4	-1	-0.1	-6
O=C1c2ccccc2C(=O)C1c1nccc2ccccc12	-1.6	5	-5	-6.8*	-7
CCCCCCCNC(=O)COc1ccc2c(c1)C(=O)CC(C)(C)O2	1.4	.	.	.	.
COc1cccc(OC)c1OCC(O)CN1CCN(c2ccccc2)CC1 (stereo unspecified)	-0.61	4	-1	-2.9	10
CC(=O)C1=C(O)C(=O)N(CC(=O)O)C1c1ccccc1Cl (stereo unspecified)	-0.16	-1	19	.	10
CCOC(=O)/C(C(=O)Nc1ccccc1Cl)=C1/NC(C)(C)Cc2ccccc21	2.8*	.	.	.	.
COc1ccc(-c2cc(=O)oc3cc(OCc4nn[nH]n4)ccc23)cc1	1.1	7	-3	-0.9	3
COc1ccc2c(c1)C(C)(CCN)C(=O)N2C (stereo unspecified)	-0.19	.	.	.	.
CCOC(=O)N1CCC(N2C(=O)c3ccccc3C2Nc2cccnc2)CC1 (stereo unspecified)	-0.066	2	0	1.8	16
Cc1ccc(Nc2nc(N)nc(CSc3nncn3C)n2)cc1	-0.63	.	.	.	.
COc1ccc(NC(=O)C2=C(C)C(=O)OC23CCC(C)CC3)c(OC)c1 (stereo unspecified)	0.57	11	0	1.4	13
CN(C)CCCNCC(=O)Nc1ccccc1N1CCOCC1	-7.7*	.	.	.	.
CCOc1ccc(C(=O)NCCC(=O)NCCCC(=O)O)cc1	-0.68	3	6	0.23	-7
O=C(Nc1c(C(=O)NCc2ccco2)cnn1-c1ccccc1)c1ccc(F)cc1	0.77	9	12	0.46	9
C=CCc1ccccc1OCC(O)CN1CCN(c2ccc(OC)cc2)CC1 (stereo unspecified)	-1.1	-1	14	-2.6*	10
CN(C)C=Nc1ncc2c3ccccc3n(Cc3ccccc3)c2c1C#N	0.58	3	2	-2.1	3
O=C1CN(C(=O)CSc2nnc(C3CC3)n2-c2ccccc2)c2ccccc2N1	1.4	.	.	.	.
COCCN1C(=O)c2oc3ccccc3c(=O)c2C1c1ccc(OC)c(OC)c1 (stereo unspecified)	-0.86	5	11	.	7
COc1ccc(N(CC(=O)NC2CCCC2)C(=O)Cn2nnc(-c3ccc(C)cc3)n2)cc1	2.5*	-12	15	-0.69	-8
N#Cc1c(NC(=O)c2nc3ncccn3n2)sc2c1CCCCC2	0.55	-5	-50	-4.3*	0
CC1CCc2cc(F)ccc2N1C(=O)CN1C(=O)c2ccccc2C1=O (stereo unspecified)	0.16	4	19	1.7	6
SMILES	DAT uptake mod	Ec RNAP inh	HEK293 NFkB inh	D1 allo mod	AP ELISA ortho
CC(C)(C)OC(=O)N1CCC[C@H]1c1nnc(SCc2ccccc2Cl)o1	-0.11	-6	16	-0.054	-5
O=C(c1ccc(S(=O)(=O)N2CCCC2)cc1)N1CCCc2ccccc21	-0.12	0	4	-1.5	3
COc1cc(C2N(c3ccccn3)C(=O)C3CCCN32)cc(OC)c1OC (stereo unspecified)	-7.9*	6	9	-0.37	11
O=C(c1ccc(=O)[nH]c1)N(Cc1ccco1)C1(C(=O)NC2CCCC2)CCCCC1	.	10	9	-0.71	-2
Oc1cccc2ccc(Nc3ccccn3)nc12	1.1	9	6	-4.1*	13
Cc1cc(C)c2c(N)c(C(=O)Nc3nccs3)sc2n1	-0.77	6	-19	-6.6*	8
CCOc1ccccc1NC(=O)N1CCC(n2nnc3cc(C)ccc32)CC1	2.4*	3	28	.	21
CCN(CC)c1ccc(NC(=O)c2cc(Cl)ccc2OC)cc1	1.1	.	.	.	.
CCc1cc2c(CN3CCN(C)CC3)cc(=O)oc2cc1O	-9.5*	-64	0	-0.82	21
CCOC(=O)Cc1csc(NC(=O)c2c(-c3c(F)cccc3Cl)noc2C)n1	4.3*	4	4	-0.7	13
CCOC(=O)C(NC(C)=O)(OCc1ccc(F)cc1)C(F)(F)F (stereo unspecified)	0.63	9	2	-5.7*	8
O=C(NCc1ccc2c(c1)OCO2)c1cc2ncc(Br)cn2n1	-2.1*	7	16	0.11	5
CC(C)(C)NC(=O)CSc1ccc(C(C)(C)C)cc1	0.88	.	.	.	.
COc1ccccc1-c1cc(C(=O)NC(C)c2ccccc2)no1 (stereo unspecified)	0.071	0	12	-1.8	13
Cn1nc(-c2ccc(N3CCOCC3)c(NC(=O)COc3ccccc3)c2)c2ccccc2c1=O	.	4	36	-0.84	-18
CC1CCN(c2nc3ccc(C(=O)O)cc3s2)CC1	-0.0093	-1	83*	.	11
Cc1cc(NCc2ccccn2)ccc1Br	-0.2	.	.	.	.
COCCn1c(=O)[nH]c2cc(C(=O)NCCN3CCN(c4cccc(Cl)c4)CC3)ccc2c1=O	0.54	4	24	-3.5*	3
N#CCCCSc1nnc(-c2ccc(Cl)cc2)n1-c1ccccc1	-8.6*	6	16	1.3	-3
CCOC(=O)C(=O)/C(C#N)=C/Nc1ccccc1	0.3	.	.	.	.
CC[C@H]1CC2CN3CCc4c([nH]c5c([C@H]6C[C@H]7[C@H](CC)CN(C)[C@@H](Cc8c6[nH]c6ccccc86)[C@H]7C(=O)OC)c(OC)ccc45)C(C(=O)OC)(C2)C13	-0.76	.	.	.	.
CCn1cc(C(=O)NC2CCC(C)CC2)c(=O)c2cc(S(=O)(=O)N3CCCCC3)ccc21 (stereo unspecified)	2.2*	1	-5	0.74	6
CCc1nc2scc(-c3cccs3)c2c(=O)o1	-0.45	.	.	.	.
CC(C)c1ccc(NC(=O)CN(Cc2ccccc2)S(C)(=O)=O)cc1	3*	.	.	.	.
Cc1cccc(OCC2=NS(=O)(=O)c3ccccc3N2)c1	-1.1	2	-10	.	-1
CC(=O)Nc1sc(C)c(C)c1C(=O)OC1CCOC1=O (stereo unspecified)	-0.66	4	16	.	10
Cn1c(SCC(=O)N2CCCc3ccccc32)nnc1-c1c[nH]c2ccccc12	3.6*	.	2	-0.4	.
CC1(C)OC(=O)C(=CNc2cccc(C(=O)O)c2)C(=O)O1	-7*	-8	-16	-0.1	20
CCN(CC)c1ccc(NC(=O)c2ccco2)cc1	0.099	5	-30	-3*	1
